Measurements: ChEMBL document CHEMBL1121825, “A potent, new, sedative--hypnotic agent: 5,7-dihydro-5,5,7,7-tetramethyl-3-(3-nitrophenyl)furo[3,4-e]-as-triazine 4-oxide” (J Med Chem, 1981)

Tests used:
[1] = test system: Mus musculus; assay: Ability to reinduce anesthesia in mice as a measure of in vivo sedative-hypnotic activity; assay type: functional
How it was run: (§1)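 Male Royal Hart mice (20–25 g) were anesthetized with hexobarbital 70.0 mg/kg iv. While they were regaining the righting reflex, compound was given ip. Reinduction was scored as loss of righting reflex for 10 min. ED50 (mg/kg) is the dose reinducing anesthesia in 50% of mice, estimated by probit analysis (Miller–Tainter).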

[2] = test system: Mus musculus; assay: Ataxia effect in mice when the compound was administered ip; assay type: functional
How it was run: (§2)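 Modified Irwin behavioral screen in male Royal Hart mice (20–25 g), dosed ip or orally, observed for 2 h after dosing. ED50 (mg/kg) estimated by probit analysis (Miller–Tainter), or evaluation at the highest nontoxic dose used. At least 20 animals per drug; ± SE.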

[3] = test system: Mus musculus; assay: Compound was tested for mortality in mice when administered intravenously; assay type: functional; conditions: iv
[4] = test system: Felis catus; assay: Tested to induce segmental reflexes in cat when given at a dose of 1-4 mg/Kg intravenously; Caused respiratory failure and death; assay type: organism-based; conditions: in vivo, iv
How it was run: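 Chloralose-anaesthetised intact cats. The monosynaptic patellar reflex was evoked by solenoid-hammer tendon tap and the knee jerk recorded. The polysynaptic flexor reflex was recorded as tibialis anticus contraction on electrical popliteal nerve stimulation.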

[5] = test system: Mus musculus; assay: Compound was tested for tonic convulsions when administered perorally; assay type: functional; conditions: po
How it was run: (§3)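 Groups of five male Royal Hart mice (20–25 g) received test drug ip or orally 1 h before seizure induction with SaH 41-178 (50.0 mg/kg ip). ED50 is the dose preventing tonic convulsions or death in 50% of animals, by probit analysis.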

[6] = test system: Mus musculus; assay: Ataxia effect in mice when the compound was administered po; assay type: functional; how it was run: as §2
[7] = test system: Mus musculus; assay: Compound was tested for tonic convulsions when administered intraperitoneally; assay type: functional; conditions: ip; how it was run: as §3
[8] = test system: Mus musculus; assay: Compound was tested for rotarod motor coordination in mice when administered intravenously; assay type: functional; conditions: iv
[9] = Acute toxicity in mice after 72 hours administration perorally; assay type: organism-based; conditions: mouse, in vivo, po
How it was run: (§4)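 Male Royal Hart mice (20–25 g) dosed intraperitoneally or orally; deaths scored at 2 h and 72 h. LD50 (mg/kg) estimated by probit analysis (Miller–Tainter), with at least 20 animals per drug.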

[10] = Acute toxicity in rats after 2 hours of administration perorally; assay type: organism-based; conditions: rat, in vivo, po
How it was run: (§5)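 Male Wistar rats (130–160 g) dosed orally; lethality read at 2 h and 72 h. LD50 (mg/kg) derived by probit analysis (Miller–Tainter), using a minimum of 20 animals per drug.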

[11] = Acute toxicity in mice after 2 hours administration ip; assay type: organism-based; conditions: mouse, in vivo; how it was run: as §4
[12] = test system: Mus musculus; assay: Prehensile effect in mice when the compound was administered perorally; assay type: functional; conditions: po
How it was run: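 Oral dosing of male Royal Hart mice (20–25 g), scored by a modified Irwin behavioural screen. ED50 (mg/kg) estimated by probit analysis; at least 20 animals per drug.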

[13] = Acute toxicity in rats after 72 hours of administration perorally; assay type: organism-based; conditions: rat, in vivo, po; how it was run: as §5
[14] = test system: Rattus norvegicus; assay: Hypomotility effect in rats when administered perorally; conditions: po
[15] = Acute toxicity in mice after 72 hours administration ip; assay type: organism-based; conditions: mouse, in vivo; how it was run: as §4
[16] = test system: Monkey; assay: Sleep latency in cebus monkey sleep was determined; shortened (65-85% at the threshold sleep-inducing dose); assay type: functional
[17] = test system: Rattus norvegicus; assay: Ataxia effect in rats when the compound was administered perorally; conditions: po
[18] = test system: Mus musculus; assay: Reinduction of anesthesia in mice when administered perorally was tested; assay type: functional; conditions: po
[19] = test system: Mus musculus; assay: Compound was tested for rotarod motor coordination in mice when administered perorally; assay type: functional; conditions: po
How it was run: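 Modified Dunham–Miya rotarod test. Groups of five male Royal Hart mice (20–25 g) were trained on a 15 rpm corrugated rod for 60–90 s, then retested 30 and 60 min after drug or saline (ip or oral). Percent change in riding time versus controls; ED50 is the dose giving a 50% decrease, by probit analysis.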

[20] = test system: Mus musculus; assay: Righting reflex effect in mice when the compound was administered intraperitoneally; assay type: functional; conditions: ip; how it was run: as §2
[21] = test system: Mus musculus; assay: Hypomotility effect in mice when the compound was administered intraperitoneally; assay type: functional; conditions: ip; how it was run: as §2
[22] = test system: Monkey; assay: Tested for its activity towards cebus monkey sleep relative to methaqualone at 3-9 hours of duration; 4-64 times potent; assay type: functional
[23] = test system: Rattus norvegicus; assay: Righting reflex effect in rats when the compound was administered perorally; conditions: po
[24] = test system: Mus musculus; assay: Prehensile effect in mice when the compound was administered intravenously; assay type: functional; conditions: iv
[25] = test system: Mus musculus; assay: Righting reflex effect in mice when the compound was administered perorally; assay type: functional; conditions: po; how it was run: as §2
[26] = Acute toxicity in mice after 2 hours administration perorally; assay type: organism-based; conditions: mouse, in vivo, po; how it was run: as §4
[27] = test system: Mus musculus; assay: Tested for ability to reinduce anesthesia in mice when administered intraperitoneally as a measure of in vivo sedative-hypnotic activity; D represents Toxic; assay type: functional, organism-based; how it was run: as §1

In the case of CC1(C)OC(C)(C)c2nc(Cc3ccccc3)nnc21, the ED50 [1] is reported as 25 mg/kg.

In the case of CC1(C)OC(C)(C)c2c1nnc(-c1cccc([N+](=O)[O-])c1)[n+]2[O-], the ED50 [2] is reported as 130 mg/kg, the ED50 [3] is reported as 54 mg/kg and the Activity [4] is reported as “Caused respiratory failure and death”. It also gave an ED50 [5] greater than 1000 mg/kg, an ED50 [6] of 39 mg/kg and an ED50 [7] of 54 mg/kg. It also gave an ED50 [8] of 51 mg/kg, an LD50 at 72 h [9] greater than 400 mg/kg and an LD50 at 2 h [10] greater than 800 mg/kg. It also gave an LD50 at 2 h [11] greater than 400 mg/kg, an ED50 [12] of 54 mg/kg and an LD50 at 72 h [13] greater than 800 mg/kg. The ED50 [14] was 37 mg/kg, the LD50 at 72 h [15] was greater than 235 mg/kg and the Sleep latency [16] was 65%. For the same compound, the ED50 [1] was 72 mg/kg, the ED50 [17] was 39 mg/kg and the ED50 [18] was 72 mg/kg. It also gave an ED50 [19] greater than 1000 mg/kg, an ED50 [20] of 123 mg/kg and an ED50 [21] of 50 mg/kg. It also gave a Relative potency [22] of 4, an ED50 [23] of 118 mg/kg and an ED50 [24] of 125 mg/kg. It also gave an ED50 [25] of 55 mg/kg and an LD50 at 2 h [26] greater than 400 mg/kg.

CC1(C)OC(C)(C)c2nc(-c3cccc([N+](=O)[O-])c3)nnc21 gave an ED50 [1] of 68.8 mg/kg.

Compound CC1(C)OC(C)(c2ccccc2)c2nnc(-c3cccc([N+](=O)[O-])c3)nc21 (centres undefined) has an ED50 [1] of 800 mg/kg.

Work on CC1(C)OC(C)(C)c2c1nnc(-c1cccc(Cl)c1)[n+]2[O-] yielded an ED50 [1] of 500 mg/kg.

For CC1(C)OC(C)(C)c2nc(-c3cccc(C(F)(F)F)c3)nnc21, the ED50 [1] was 500 mg/kg.

For CCOC(=O)c1nnc(-c2ccccn2)nc1O, the ED50 [27] was “Toxic”.

With CC1(C)OC(C)(C)c2nc(-c3cnccn3)nnc21 the ED50 [1] was 100 mg/kg.

CC1(C)OC(C)(C)c2c1nnc(-c1ccccc1)[n+]2[O-] showed an ED50 [1] of 163 mg/kg.

Work on CC1(C)OC2(CCCCC2)c2c1nnc(-c1ccccc1)[n+]2[O-] yielded an ED50 [1] of 183 mg/kg.

For CC1(C)OC(C)(C)c2nc(-c3ccccc3)nnc21, the ED50 [1] was 167 mg/kg.

In the case of Cc1nnc(-c2ccccn2)nc1C, the ED50 [27] is reported as “Toxic”.

CC1(C)OC(C)(C)c2nc(-c3cccnc3)nnc21 showed an ED50 [1] of 28.1 mg/kg.

CC1(C)OC(C)(C)c2c1nnc(-c1ccc(F)cc1)[n+]2[O-] gave an ED50 [1] of 500 mg/kg.

In the case of CC1(C)OC(C)(C)c2c1nnc(-c1cc([N+](=O)[O-])cc([N+](=O)[O-])c1)[n+]2[O-], the ED50 [1] is reported as 500 mg/kg.

With CC1(C)CSCC(C)(C)c2nc(-c3ccccn3)nnc21 the ED50 [27] was “Toxic”.

Work on CC1(C)CSCC(C)(C)c2nc(-c3ccccc3)nnc21 yielded an ED50 [1] of 31.3 mg/kg.

In the case of CC1(C)OC(C)(C)c2nc(-c3ccc4ccccc4n3)nnc21, the ED50 [1] is reported as 168 mg/kg.

Work on CC1(C)OC(C)(C)c2nc(-c3cccc[n+]3[O-])nnc21 yielded an ED50 [1] of 138 mg/kg.
